Screens (PubChem)
Sampled rows, rich in hits. Any-hit rate of the full collection: about 4.3%.
SDO1 yeast rescue: growth rescue of sdo1-depleted yeast, primary screen, S. cerevisiae, bone marrow failure model; actives 0.21% (n = 140,000); S. cerevisiae sdo1-depleted JHY4D growth rescue, OD600 30 h; active compounds read high; pdr5 snq2 efflux-pump mutant strain; AID 817, 2007; z-score at 10 µM;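 active = z-score above 3 at both the 24 hr and the 30 hr optical density reads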;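 also: z-score against mean and SD of all compound wells on the same plate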
NF-kB neuron act: activators of NF-kB expression in neurons, primary screen, cell-based, HTS; human neuronal cells, NF-kB reporter expression; active compounds read high; fold change at 12.5 µM; actives 1.6% (n = 190,000); AID 1239, 2008; in the data active = fold change above about 3.3
FLuc inh counter: firefly luciferase enzyme inhibitors, primary screen, artefact control for luciferase-based inhibitor screens, biochemical, luminescence, ATPLite. Luciferin 4-monooxygenase (Photinus pyralis), P08659. 10 min. inhibition, % at 10 µM. actives 1.5% (n = 200,000). AID 1006, 2008;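 active = inhibition above about 50% when tested at 10 µM, limit read from the data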
Target sequence (P08659 whole entry, looked up): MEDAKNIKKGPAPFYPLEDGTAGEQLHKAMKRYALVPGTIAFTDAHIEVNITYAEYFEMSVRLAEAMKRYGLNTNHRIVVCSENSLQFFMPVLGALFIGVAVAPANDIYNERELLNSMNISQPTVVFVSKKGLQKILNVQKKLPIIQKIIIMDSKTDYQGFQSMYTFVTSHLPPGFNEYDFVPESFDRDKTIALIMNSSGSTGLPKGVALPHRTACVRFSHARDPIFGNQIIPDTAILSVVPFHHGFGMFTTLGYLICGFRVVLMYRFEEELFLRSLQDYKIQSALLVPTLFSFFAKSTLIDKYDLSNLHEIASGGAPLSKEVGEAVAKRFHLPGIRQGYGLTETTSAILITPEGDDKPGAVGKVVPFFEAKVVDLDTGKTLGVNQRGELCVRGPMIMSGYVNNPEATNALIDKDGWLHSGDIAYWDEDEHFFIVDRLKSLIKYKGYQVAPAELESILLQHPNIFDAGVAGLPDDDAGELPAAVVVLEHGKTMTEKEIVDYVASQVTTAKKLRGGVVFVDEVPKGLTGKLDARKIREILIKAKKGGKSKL
STAT1 act: STAT1 signaling activators, primary screen, cell-based, HTS, luciferase reporter; actives 2.6% (n = 200,000); activation (% of control), % at 5.5 µM; NIH 3T3 STAT1-luciferase reporter, IFN-gamma, luminescence; 100% = IFN-gamma alone, no compound; AID 932, 2007;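 active = activation above the screen-wide mean activation plus 3 SD, cut at about 130% in these data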;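 also: raw ratio to IFN-gamma control signal so 100% means no change and 0% no light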
FLuc stim CS: FLuc activators, initial screening, artefact control for FLuc-dependent activation tests, biochemical, ATPlite luminescence; Luciferin 4-monooxygenase (Photinus pyralis), P08659; ATPlite luciferase biochemical, 10 min; 0 = ATP-free wells, 1 = DMSO control; activation factor at 10 µM; 200,000 tested, under 10 active;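 active = luciferase activation factor, scaled between plate controls, of at least 2 with compound at 10 µM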
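Assay system: Luciferase/luciferin detection reagent, cell-free biochemical luciferase assay / Also added: ATP substrate / Schedule: 10 min at ambient temperature / Measured by: luminescence measurement of luciferase light output / Benchmarks: low control with PBS replacing ATP, high control enzyme plus ATP without compound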
APP 5'UTR act: activators of APP 5'UTR luciferase reporter, primary screen, SH-SY5Y cells | SH-SY5Y APP 5'UTR luciferase reporter, luminescence; zero percent = DMSO vehicle wells | activation, % at 2 µM | actives 1% (n = 190,000);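 active = activation above a set limit, based on mean plus 3 SD of controls, cut at about 140% in these data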
An asterisk follows results filed as active; [ ] = remark or other dose.

Screening Cn1c(SCc2c(Cl)cccc2Cl)nc(C(F)(F)F)cc1=O returned SDO1 yeast rescue -0.71, NF-kB neuron act 1.2, FLuc inh counter -6, STAT1 act 101, FLuc stim CS 1.1 and APP 5'UTR act 0.
Cc1ccc(-c2ccc(SCC(=O)NCC3CCCO3)nn2)cc1 (stereo unspecified) was read as NF-kB neuron act 1.3, FLuc inh counter 30, STAT1 act 102, FLuc stim CS 0.7 and APP 5'UTR act 2.
Screening N#C/C(=C/c1cn(CC(=O)O)c2ccccc12)C(=O)NCc1ccccc1 returned NF-kB neuron act 0.98, FLuc inh counter 3, STAT1 act 95, FLuc stim CS 1 and APP 5'UTR act -2.
Screening O=C(NCn1ccc(=O)[nH]c1=S)c1ccccc1 returned SDO1 yeast rescue 1.1, NF-kB neuron act 1, FLuc inh counter -8, STAT1 act 100, FLuc stim CS 1.1 and APP 5'UTR act 1.
Screening COC(=O)c1ccc2nc(-c3ccc4c(c3)OCO4)cn2c1 returned NF-kB neuron act 5*, FLuc inh counter 85*, STAT1 act 39, FLuc stim CS 0.1 and APP 5'UTR act 90.
`Cc1ccc(C)c(/C(O)=C2/C(=O)C(=O)N(CCN3CCOCC3)C2c2ccco2)c1` (stereo unspecified) gave SDO1 yeast rescue 0.64, NF-kB neuron act 1, FLuc inh counter 1, STAT1 act 99, FLuc stim CS 1 and APP 5'UTR act 14.
For COc1ccc(O)c(-c2cc(-c3cccc(Br)c3)n[nH]2)c1 the results were SDO1 yeast rescue -0.41, NF-kB neuron act 3.4*, FLuc inh counter -2, STAT1 act 102, FLuc stim CS 1 and APP 5'UTR act 85.
Screening Cc1ccccc1NC(=O)c1sc2nc3c(c(-c4ccco4)c2c1N)CCCC3 returned SDO1 yeast rescue -0.82, NF-kB neuron act 0.61, FLuc inh counter -4, STAT1 act 110 and FLuc stim CS 1.
Screening CC1CCN(Cc2nc(-c3ccccc3)no2)CC1 returned SDO1 yeast rescue 0.08[11.9 µM], NF-kB neuron act 3.4*, STAT1 act 142* and APP 5'UTR act 75.
Screening O=C(C=C1SCCS1)/C=C/c1ccco1 returned SDO1 yeast rescue -0.17, NF-kB neuron act 5.9*, FLuc inh counter 70*, STAT1 act 114, FLuc stim CS 0.3 and APP 5'UTR act 158*.
Screening COc1cccc(NC(=O)CSc2nc3c(oc4ccccc43)c(=O)[nH]2)c1 returned SDO1 yeast rescue 0.91, NF-kB neuron act 1.1, FLuc inh counter 60*, STAT1 act 103, FLuc stim CS 0.4 and APP 5'UTR act -5.
`COc1ccc(/C=C2/CCc3ccccc3C2=O)cc1OC` gave SDO1 yeast rescue -1.2, NF-kB neuron act 3.4*, FLuc inh counter 33, STAT1 act 98, FLuc stim CS 0.7 and APP 5'UTR act 101.
COc1ccc(C(=O)Oc2coc(CSc3nnc(NC(=O)c4cccs4)s3)cc2=O)cc1 was read as SDO1 yeast rescue -0.47, NF-kB neuron act 1, FLuc inh counter 0, STAT1 act 99, FLuc stim CS 1 and APP 5'UTR act 8.
Screening Cc1ccc2oc(-c3cccc(NC(=O)C4CCCO4)c3)nc2c1 (stereo unspecified) returned SDO1 yeast rescue -1.7, NF-kB neuron act 4*, FLuc inh counter 30, STAT1 act 140*, FLuc stim CS 0.7 and APP 5'UTR act 56.
C#CCSc1nnc(-c2ccc(C)cc2)o1 was read as SDO1 yeast rescue 1.1, NF-kB neuron act 3.7*, FLuc inh counter 56*, STAT1 act 129*, FLuc stim CS 0.4 and APP 5'UTR act 93.
CN(C)S(=O)(=O)Oc1cccc(C(=O)Nc2ccc(Cl)c(Cl)c2)c1 was read as SDO1 yeast rescue -2.3, NF-kB neuron act 4.2*, FLuc inh counter 1, STAT1 act 137*, FLuc stim CS 1 and APP 5'UTR act 174*.
For O=C(COC(=O)CNS(=O)(=O)c1ccccc1)Nc1ccc(Cl)cn1 the results were SDO1 yeast rescue 1.1, NF-kB neuron act 0.98, FLuc inh counter -8, STAT1 act 100, FLuc stim CS 1.1 and APP 5'UTR act -1.
